# High-throughput results: PubChem, several laboratories
# Rows were chosen to be rich in hits. Some 1.5% of all compounds tested hit in one or more screens of this group.
# Rev-erbA mod – modulates human Rev-erb alpha binding to DNA; P20393; Rev-erbα–FITC-DNA binding, fluorescence polarization, 90 min; activity, % at 10 µM; actives 0.79% (n = 370,000);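 active means activity above about 14%, limit read from the data; passing the limit was not always enough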
# NR2E3 ag-1 – activates human photoreceptor nuclear receptor NR2E3; actives 0.12% (n = 320,000); GST-NR2E3/biotin-RetCOR TR-FRET, 1536-well; AID 2300; inhibition of corepressor binding, % at 4.78 µM;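 active means percent inhibition above the cutoff of mean plus 3 SD of all tested compounds, set per screening campaign, cut at about 20% in these data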
# Target sequence (Q9Y5X4 whole entry, looked up): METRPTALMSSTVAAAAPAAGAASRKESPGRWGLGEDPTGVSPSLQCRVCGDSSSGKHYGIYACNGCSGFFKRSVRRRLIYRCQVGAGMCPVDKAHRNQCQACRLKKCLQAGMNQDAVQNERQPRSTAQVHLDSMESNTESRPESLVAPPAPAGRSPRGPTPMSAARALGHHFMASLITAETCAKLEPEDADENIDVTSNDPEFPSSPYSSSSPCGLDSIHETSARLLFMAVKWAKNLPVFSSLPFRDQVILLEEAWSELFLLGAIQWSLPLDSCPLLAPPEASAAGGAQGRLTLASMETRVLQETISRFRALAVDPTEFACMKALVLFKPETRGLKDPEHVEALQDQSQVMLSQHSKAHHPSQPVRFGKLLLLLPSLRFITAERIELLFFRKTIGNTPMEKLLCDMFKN
#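 Test system – NR2E3–RetCOR corepressor complex · Quantity – NR2E3 fusion 1.35 nM · Buffer or medium – Tris pH 7.5 · Incubation – Compound–protein incubation for 5 h at 4 °C · Technique – TR-FRET, Eu(K)-anti-GST donor, streptavidin-D2 acceptor, ex 340, em 617/671 nm · Evaluation – percent inhibition of 671/617 nm emission ratio versus biotin and DMSO controls · Plate – 1536-well format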
# PG9 Ab binder – binds the HIV-1 gp120 antibody PG9. inhibition, % at 6.7 µM. TR-FRET gp120-PG9 antibody binding. actives 0.43% (n = 360,000); in the data active means inhibition above about 8.5%
# NR2E3 ag-2 – human photoreceptor-specific nuclear receptor agonism; AID 602229; actives 0.35% (n = 360,000); CHO-S Gal4-NCOR/VP16-NR2E3 two-hybrid, luciferase; Q9Y5X4; inhibition of corepressor binding, % at 3.98 µM;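 active means inhibition above the mean of all tested compounds plus 3 SD, cut at about 70% in these data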;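 further: higher means lower luciferase signal from less NR2E3 corepressor binding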
# NR2E3 ag confirm – NR2E3 (human) agonism, confirmation; shares compounds with NR2E3 ag-1; cell-free NR2E3 corepressor release, TR-FRET, 5 h; activation (reported as inhibition), % at 3.98 µM; actives 39% (n = 360); AID 2379; in the data active means activation above about 20%
# PPARg-NCOR2 ag – PPARg-NCOR2 interaction agonism, NR2E3 counter-screen. shares compounds with NR2E3 ag-1. TR-FRET PPARg-NCOR2 coregulator interaction, biochemical. inhibition, % at 3.98 µM. actives 45% (n = 360); in the data active means inhibition above about 20%
# A number is an active result; . = inactive; / = no result given.
SMILES,Rev-erbA mod,NR2E3 ag-1,PG9 Ab binder,NR2E3 ag-2,NR2E3 ag confirm,PPARg-NCOR2 ag
CCCOc1ccc(C2C(C(=O)c3ccc(C)o3)=C(O)C(=O)N2Cc2ccco2)cc1OCC (stereo not given),.,24,.,.,.,.
COC(=O)c1c(Cl)c2n3ccccc3c(C)c(-c3ccccc3)c-2c1C(=O)OC,.,61,.,.,69,70
Cc1oc2c(c1C(=O)NCc1cccnc1)C(=O)c1ccccc1C2=O,/,22,/,/,.,.
OC1(Cc2ccccc2)CCN(c2ncnc3sccc23)CC1,.,/,/,/,/,/
Cc1ccc(C(=O)C2=C(O)C(=O)N(Cc3ccccc3)C2c2cccnc2)o1 (stereo not given),.,40,/,.,.,.
Cc1cc(C2C(C#N)=C(N)SC(N)=C2C#N)c(C)s1,/,24,/,.,.,38
COc1cccc(CNS(=O)(=O)c2ccc3c(c2)CCN3C(=O)C2CC2)c1,.,.,.,.,/,/
COC(=O)[C@]1(CNC(C)=O)CC(=O)N(C)[C@@H]1c1ccccc1,.,/,/,/,/,/
C#CCn1c(=NC(=O)CSC(C)=O)sc2cc(F)ccc21,/,27,/,.,.,20
O=C(C1=C(O)C(=O)N(Cc2ccco2)C1c1ccccc1)c1cccs1 (stereo not given),.,20,.,.,.,.
COC(=O)CCCC[C@H]1SC[C@H]2NC(=O)N[C@]21O,/,63,/,/,61,47
CCCCNC(=O)C1(C(=O)c2ccc(OC)cc2)CC(c2ccccc2C(F)(F)F)=NO1 (stereo not given),.,/,/,/,/,/
COc1cc2sc3ccc(-c4ccc(N(C)C)nc4)cc3c(=O)c2cc1OC,.,.,.,/,/,/
O=C(Nc1ccc(-c2nc3ccccc3o2)cc1)c1ccc2c(c1)OCO2,.,.,.,.,/,/
Cc1ccccc1Nc1cc2ccccc2c(=O)[nH]1,/,25,/,.,.,.
CCOC(=O)C1CCN(C(=O)C(C)(C)NC(=O)Nc2ccc(C(F)(F)F)cc2Cl)CC1,.,/,/,/,/,/
CC(C)(C)OC(=O)N1CCC(c2ccc[nH]2)(c2c[nH]c3ccccc23)CC1,.,/,/,/,/,/
CCOC(=O)[C@]12CCCC=C1N(CCCOC)C(=O)[C@@H]2CC(=O)N1CCN(C(=O)c2ccco2)CC1,.,/,/,/,/,/
CCSc1nc(-c2ccc(OC)cc2)cc(-c2ccccc2)c1C#N,.,.,.,.,/,/
CCCCC(=O)Nc1ncc(Br)s1,.,32,/,.,.,.
COc1ccccc1-c1c(C(F)(F)F)oc2cc(OS(C)(=O)=O)ccc2c1=O,.,.,.,.,/,/
O=c1c2cc(O)c(O)cc2oc2cc(O)c(C3OC(CO)C(O)C(O)C3O)c(O)c12 (stereo not given),.,29,.,.,20,.
O=S1(=O)c2c(cccc2N2CCC[C@H]2CO)O[C@@H]2CCN1C2,.,/,/,/,/,/
Cc1cc(C)nc(NC(=S)Nc2cccc(F)c2)c1,.,21,.,.,.,34
COc1cccc2c(=S)c(CCC(C)=O)c(C)[nH]c12,.,21,.,.,.,.
SMILES,Rev-erbA mod,NR2E3 ag-1,PG9 Ab binder,NR2E3 ag-2,NR2E3 ag confirm,PPARg-NCOR2 ag
CCCn1c(C)cs/c1=N\C(=S)Nc1ccccc1,.,26,.,.,.,.
COc1ccc(CN(CC#Cc2ccc(C)cc2)C(N)=NC(=O)CCc2ccccc2)c(OC)c1,.,/,/,/,/,/
Cc1ccc(C)c(NC(=O)CN(C)C(=O)c2cccc(S(=O)(=O)N3CCCC3)c2)c1,.,/,.,.,/,/
Cc1cccc(N(C)S(=O)(=O)c2ccc3[nH]cc(C(=O)N4CCOCC4)c(=O)c3c2)c1,.,.,.,.,/,/
COc1cc(Br)c(C(=O)c2nccc3cc(OC)c(OC)cc23)cc1OC,.,28,.,.,24,.
COc1ccc(NC(=O)CSc2nncc3ccccc23)cc1,.,.,.,.,/,/
O=C(CSc1nc2ccccc2c(=O)n1-c1ccccc1Cl)Nc1cccc(S(=O)(=O)N2CCOCC2)c1,.,25,.,.,.,.
CCOC(=O)C1Nc2ccc(C(=O)O)cc2C2C=CCC12 (stereo not given),.,30,.,.,.,.
CC1(C)Cc2c(c(-c3ccccc3)nc3sc4c(=O)[nH]c(=S)[nH]c4c23)CO1,/,20,/,/,.,.
C=CCn1c(SCC(=O)Nc2cccc(S(N)(=O)=O)c2)nnc1C1CCCCC1,.,42,.,.,.,.
O=C(CSc1nnc(SCc2cccc3ccccc23)s1)c1ccc(F)cc1,.,/,/,/,/,/
O=C(O)c1ccc2c(c1)C1C=CCC1C(c1ccncc1)N2 (stereo not given),.,23,.,.,.,.
C[C@H]1[C@@H](OC(=O)N2CCN(c3ccccc3)CC2)CC[C@@]23CCCN2C(=O)CCC[C@@H]13,.,/,/,/,/,/
COCCOC(=O)c1c(C)oc2ccc(OCc3cc(C(=O)OC)oc3C)cc12,.,.,.,.,/,/
O=C(NCCCc1ccccc1)OC1CCC12CCC(c1ccccc1)CC2 (stereo not given),.,/,/,/,/,/
CCOc1ccc(/C(O)=C2/C(=O)C(=O)N(CCOCCO)C2c2ccc(F)cc2)cc1 (stereo not given),.,20,.,.,.,.
Cn1ccc2c(N3c4ccccc4CCc4ccccc43)cc3c(c21)C1CCC3C1 (stereo not given),.,/,.,.,/,/
COc1ccc(OC)c(C2C(C(=O)c3cc4ccccc4o3)=C(O)C(=O)N2c2cc(C)on2)c1 (stereo not given),.,24,.,.,.,.
C=CCn1c(C)cc(C(=O)CSc2nc3ccccc3c(=O)[nH]2)c1C,.,.,.,.,/,/
O=C(Nc1ccc2ccccc2c1)NC1CCCCN(Cc2ccc(Cl)cc2)C1=O (stereo not given),.,/,/,/,/,/
COC(=O)CCCCC1SCC2NC(=O)NC21O (stereo not given),/,76,.,.,80,80
